Assay results from different studies.
Matrix: Caco-2

Compound	setting	measurement	value
C[C@]12C[C@@H](O)[C@H]3[C@@H](CC[C@]4(O)C[C@@H](O)C[C@@H](O)[C@]34CO)[C@@]1(O)CC[C@@H]2c1cn(Cc2ccccc2)nn1	1 h, pH 6.5	Papp A→B	0.19 ×10⁻⁶ cm/s
C/N=c1\nc(-c2ccccc2)n(-c2ccccc2)s1	20 µM, 95 min	Papp A→B	38.9 ×10⁻⁶ cm/s
COc1cc2c(c(OC)c1OC)-c1ccc(OC)c(=O)cc1[C@@H](NC(C)=O)CC2		Papp A→B	0.2 ×10⁻⁶ cm/s
COc1ccc2c(c1)[C@]13CCCC[C@@H]1[C@H](C2)N(C)CC3	10 µM, pH 6.5	Papp A→B	34.9 ×10⁻⁶ cm/s
C[C@H]1O[C@@H](O[C@H]2[C@@H](O)C[C@H](O[C@H]3[C@@H](O)C[C@H](O[C@H]4CC[C@@]5(C)[C@H](CC[C@@H]6[C@@H]5C[C@@H](O)[C@]5(C)[C@@H](C7=CC(=O)OC7)CC[C@]65O)C4)O[C@@H]3C)O[C@@H]2C)C[C@H](O)[C@@H]1O	10 µM, 1 h, pH 7.4	Papp A→B	4.28 ×10⁻⁶ cm/s
N=c1c2c(-c3ccccc3)c(-c3ccccc3)n(Cc3ccccc3)c2ncn1[C@H]1CC[C@H](O)CC1	3 µM, 2 h, pH 7.4	Papp A→B	0.2 ×10⁻⁶ cm/s
CC[C@@]1(O)C(=O)OCc2c1cc1n(c2=O)Cc2cc3ccccc3nc2-1	100 µM, 105 min	Papp A→B	36 ×10⁻⁶ cm/s
O=C(CCCN1CCC2(CC1)C(=O)NCN2c1ccccc1)N(CC1CCCCC1)c1ccccc1		Papp B→A	6.8 ×10⁻⁶ cm/s
